Active and inactive are the calls of the source. No cut-off for these calls is given here.
Legend:
Rattus norvegicus [1] = test: Induction of rotation in rat with unilateral denervation of caudate nucleus at 0.25 mg/kg, sc; format: functional, organism-based; design: dose 0.25 mg/kg
In short: (§1)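 Rats given a unilateral 6-hydroxydopamine injection into the substantia nigra. Compounds dosed subcutaneously and the rotations they induced were counted. Apomorphine served as the reference.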

Columbidae [2] = test: Inhibition of apomorphine-induced pecking in pigeon at 3 umol/kg; format: functional
In short: (§2)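 Pigeons. Compounds given intramuscularly at up to 4 mg/kg to test induction of pecking. Antagonism of pecking induced by apomorphine (1.62 μM/kg) was also tested, and ED50 values were estimated.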

Rattus norvegicus [3] = test: Induction of rotation in rat with unilateral denervation of caudate nucleus at 1 mg/kg, sc; format: functional, organism-based; design: dose 1 mg/kg; in short: as §1
Rattus norvegicus [4] = organism: Rattus norvegicus; test: Toxicity in Sprague-Dawley rat assessed as sniffing at 50 ug injection into nucleus accumbens; format: organism-based; conditions: in vivo, other
In short: (§3)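 Male Sprague-Dawley rats (250 ± 25 g) with stereotaxic guide cannulae aimed at the nucleus accumbens. Tested 10–14 days after surgery with a bilateral 1 μL infusion over 60 s; each rat used once and placement checked histologically. Locomotion counted by photocell cage. Stereotypy scored, where 3–4 = biting, gnawing or licking. Pretreatments given ip: α-methyl-p-tyrosine 250 mg/kg 6 h before, or haloperidol 0.1, propranolol 5 or aceperone 2.5 mg/kg 30 min before.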

Felis catus [5] = organism: Felis catus; test: Inhibition of field stimulation-induced positive ionotrophic response in cat atria; format: functional; conditions: Cardiac atrium
Canis familiaris [6] = test: Toxicity in dog assessed as emesis at 2 mg/kg, sc; format: organism-based, Canis lupus familiaris; design: dose 2 mg/kg, route subcutaneous; conditions: in vivo
In short: (§4)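 Unanaesthetised dogs. For emesis, compound given sc and dogs watched 45 min for an emetic response. For antagonism, compound given sc and apomorphine 100 μg/kg 15 min later.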

Mus musculus [7] = test: Toxicity in albino B.K.W mouse assessed as stereotyped behaviour at 20 to 80 mg/kg, sc; format: organism-based; design: dose 20-80 mg/kg, route subcutaneous; conditions: in vivo
In short: (§5)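 Mice dosed subcutaneously at 20, 40 and 80 mg/kg in 1 mL/kg, doses as free base. Climbing scored as all four paws on the wire, giving a climbing index (% time over 30 min after the first climb) and the maximum time of a single climb. Circling was tested in mice with a unilateral caudate-putamen electrolesion, pre-selected for circling of 7 or more revolutions/2 min in response to apomorphine. Stereotypy was also recorded.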

Canis lupus familiaris = organism: Canis lupus familiaris; test: Inhibition of electric stimulated dog right cardioaccelerator nerve; format: functional
In short: (§6)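 Dog cardioaccelerator nerve preparation under barbital (200 mg/kg) anaesthesia. Compounds given intravenously up to 1.0 mg/kg. Positive chronotropic responses read by cardiometer, with blood pressure taken from the right femoral artery.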

Canis familiaris [8] = test: Inhibition of apomorphine-induced emesis in dog at 2 mg/kg, sc; format: functional, organism-based; design: dose 2 mg/kg; conditions: Canis lupus familiaris; in short: as §4
[9] = Toxicity in pigeon assessed as pecking; conditions: columbidae; in short: as §2
Mus musculus [10] = test: Toxicity in albino B.K.W mouse assessed as circling behaviour at 20 to 80 mg/kg, sc; format: organism-based; design: dose 20-80 mg/kg, route subcutaneous; conditions: in vivo; in short: as §5
Mus musculus [11] = test: Toxicity in albino B.K.W mouse assessed as climbing behaviour at 20 to 80 mg/kg, sc; format: organism-based; design: dose 20-80 mg/kg, route subcutaneous; conditions: in vivo; in short: as §5
Felis catus [12] = organism: Felis catus; test: Inhibition of field stimulation-induced positive chronotrophic response in cat atria; format: functional; conditions: Cardiac atrium
Rattus norvegicus [13] = organism: Rattus norvegicus; test: Toxicity in Sprague-Dawley rat assessed as locomotor hyperactivity treated bilateral injection into nucleus accumbens at 50 ug; format: organism-based; conditions: in vivo, other; in short: as §3
Canis familiaris [14] = test: Increase in heart rate in dog assessed as beats at 30 ug/kg, iv by cardiotachometer; format: functional, Canis lupus familiaris
In short: (§7)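 Anaesthetised dog (barbital 200 mg/kg). Compounds given intravenously, highest dose tested 1.0 mg/kg. Blood pressure recorded from the right femoral artery and heart rate by cardiometer. Resting heart rate, blood pressure and positive chronotropic responses were assessed after dosing. Doses calculated as free base.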

Rattus norvegicus [15] = organism: Rattus norvegicus; test: Toxicity in Sprague-Dawley rat assessed as gnawing up to 50 ug injection into nucleus accumbens; format: organism-based; conditions: in vivo, other; in short: as §3
Rattus norvegicus [16] = organism: Rattus norvegicus; test: Toxicity in Sprague-Dawley rat assessed as biting up to 50 ug injection into nucleus accumbens; format: organism-based; conditions: in vivo, other; in short: as §3
Rattus norvegicus [17] = organism: Rattus norvegicus; test: Toxicity in Sprague-Dawley rat assessed as licking up to 50 ug injection into nucleus accumbens; format: organism-based; conditions: in vivo, other; in short: as §3
Canis familiaris [18] = test: Increase in blood pressure in dog at 30 ug/kg, iv by cardiotachometer; format: functional, Canis lupus familiaris; in short: as §7
Canis familiaris [19] = test: Increase in resting heart rate in dog at 0.5 mg/kg, iv by cardiotachometer; format: functional, organism-based; design: dose 0.5 mg/kg; conditions: Canis lupus familiaris; in short: as §7
Canis familiaris [20] = test: Increase in heart rate in dog at 1 mg/kg, iv by cardiotachometer; format: functional, organism-based; design: dose 1 mg/kg; conditions: Canis lupus familiaris; in short: as §7
Columbidae [21] = test: Inhibition of apomorphine-induced pecking in pigeon; format: functional; in short: as §2
Canis familiaris [22] = test: Increase in ionotrophic response in iv dosed dog following field stimulation assessed as minimum effective dose by cardiotachometer; format: functional, Canis lupus familiaris; design: unit not given here; in short: as §6
Canis familiaris [23] = test: Increase in blood pressure in dog at 0.5 mg/kg, iv by cardiotachometer; format: functional, Canis lupus familiaris; in short: as §7
Canis familiaris [24] = test: Increase in ionotrophic response in dog following field stimulation at 1 mg/kg, iv by cardiotachometer; format: functional, organism-based; design: dose 1 mg/kg; conditions: Canis lupus familiaris; in short: as §6
Rattus norvegicus [25] = test: Induction of rotation in rat with unilateral denervation of caudate nucleus at 4 mg/kg, sc; format: functional, organism-based; design: dose 4 mg/kg; in short: as §1
Rattus norvegicus [26] = organism: Rattus norvegicus; test: Toxicity in Sprague-Dawley rat assessed as sniffing at 12.5 to 50 ug injection into nucleus accumbens; format: organism-based; conditions: in vivo, other; in short: as §3
Rattus norvegicus [27] = organism: Rattus norvegicus; test: Toxicity in Sprague-Dawley rat assessed as hyperactivity treated intra-accumbens injection pretreated with haloperiodol; format: organism-based; conditions: in vivo, other; in short: as §3
Rattus norvegicus [28] = organism: Rattus norvegicus; test: Toxicity in Sprague-Dawley rat assessed as hyperactivity treated intra-accumbens injection pretreated with aceperone; format: organism-based; conditions: in vivo, other; in short: as §3
Rattus norvegicus [29] = organism: Rattus norvegicus; test: Toxicity in Sprague-Dawley rat assessed as hyperactivity treated intra-accumbens injection pretreated with alpha-methyl-p-tyrosine; format: organism-based; conditions: in vivo, other; in short: as §3
Rattus norvegicus [30] = organism: Rattus norvegicus; test: Toxicity in Sprague-Dawley rat assessed as hyperactivity treated intra-accumbens injection; format: organism-based; conditions: in vivo, other; in short: as §3
Rattus norvegicus [31] = organism: Rattus norvegicus; test: Toxicity in Sprague-Dawley rat assessed as hyperactivity treated bilateral injection into nucleus accumbens; format: organism-based; conditions: in vivo, other; in short: as §3
Rattus norvegicus [32] = organism: Rattus norvegicus; test: Toxicity in Sprague-Dawley rat assessed as hyperactivity treated intra-accumbens injection pretreated with propranolol; format: organism-based; conditions: in vivo, other; in short: as §3
Canis familiaris [33] = test: Increase in resting heart rate in dog at […], iv by cardiotachometer; format: functional, organism-based; conditions: Canis lupus familiaris; in short: as §7
Canis familiaris [34] = test: Increase in heart rate in dog assessed as beats at 50 ug/kg, iv by cardiotachometer; format: functional, Canis lupus familiaris; in short: as §7
Canis familiaris [35] = test: Increase in blood pressure in dog at 50 ug/kg, iv by cardiotachometer; format: functional, Canis lupus familiaris; in short: as §7
Rattus norvegicus [36] = organism: Rattus norvegicus; test: Toxicity in Sprague-Dawley rat assessed as hyperactivity treated bilateral injection into nucleus accumbens at > 6.25 ug; format: organism-based; conditions: in vivo, other; in short: as §3

Compound	inhibition (Felis catus [5])	Activity (Canis familiaris [6])	Activity (Mus musculus [7])	inhibition (Canis lupus familiaris)	Activity (Canis familiaris [8])	Activity [9]	Activity (Mus musculus [10])	Activity (Mus musculus [11])	inhibition (Felis catus [12])	Activity (Rattus norvegicus [13])	Activity (Rattus norvegicus [15])	Activity (Rattus norvegicus [16])	Activity (Rattus norvegicus [17])	Activity (Rattus norvegicus [25])	Activity (Canis familiaris [33])	other results
CN1CCc2cccc3c2[C@H]1Cc1ccc(O)c(O)c1-3	–	–	–	–	–	–	–	–	–	–	–	–	–	–	–	Activity (Rattus norvegicus [1]): Active
COc1cc(CC(C)N)c(OC)cc1C (centres undefined)	–	–	–	–	–	–	–	–	–	–	–	–	–	–	–	inhibition (Columbidae [2]): Active
C[C@H](N)Cc1ccccc1	–	–	–	–	–	–	–	–	–	–	–	–	–	–	–	Activity (Rattus norvegicus [3]): Active
Br.CCNC(C)Cc1ccc(O)c(O)c1 (racemic)	inactive	Non-toxic	Non-toxic	inactive	inactive	Non-toxic	Non-toxic	Non-toxic	inactive	Toxic	–	–	–	–	–	Activity (Rattus norvegicus [4]): Toxic
Br.CC(C)NC(C)Cc1ccc(O)c(O)c1 (racemic)	inactive	Non-toxic	Non-toxic	inactive	inactive	Non-toxic	Non-toxic	Non-toxic	inactive	Non-toxic	Non-toxic	Non-toxic	Non-toxic	–	–	Activity (Canis familiaris [14]): 23 bpm; Activity (Canis familiaris [18]): 40%
Br.CC(C)N(C)C(C)Cc1ccc(O)c(O)c1 (racemic)	inactive	Non-toxic	Non-toxic	inactive	inactive	Non-toxic	Non-toxic	Non-toxic	inactive	Non-toxic	Non-toxic	Non-toxic	Non-toxic	–	–	Activity (Canis familiaris [19]): inactive; Activity (Canis familiaris [20]): Active; inhibition (Columbidae [21]): Active; MED (Canis familiaris [22]): 20; Activity (Canis familiaris [23]): <=10 mmHg; Activity (Canis familiaris [24]): Active
Br.CCCN(CCC)C(C)Cc1ccc(O)c(O)c1 (racemic)	inactive	Non-toxic	Non-toxic	inactive	inactive	Non-toxic	Non-toxic	Non-toxic	inactive	Toxic	–	–	–	inactive	–	Activity (Canis familiaris [19]): inactive; Activity (Canis familiaris [20]): Active; MED (Canis familiaris [22]): 20; Activity (Canis familiaris [23]): <=10 mmHg; Activity (Canis familiaris [24]): Active; Activity (Rattus norvegicus [26]): Toxic
Br.CCCNC(C)Cc1ccc(O)c(O)c1 (racemic)	inactive	Non-toxic	Non-toxic	inactive	inactive	Non-toxic	Non-toxic	Non-toxic	inactive	–	Toxic	Toxic	Toxic	inactive	Active	Activity (Canis familiaris [14]): 35 bpm; Activity (Rattus norvegicus [27]): Non-toxic; Activity (Rattus norvegicus [28]): Toxic; Activity (Rattus norvegicus [29]): Non-toxic; Activity (Rattus norvegicus [30]): Toxic; Activity (Rattus norvegicus [31]): Toxic; Activity (Rattus norvegicus [32]): Toxic; Activity (Canis familiaris [18]): 35%
Br.CC(Cc1ccc(O)c(O)c1)N(C)C (racemic)	inactive	Non-toxic	Non-toxic	inactive	inactive	Non-toxic	Non-toxic	Non-toxic	inactive	Non-toxic	Non-toxic	Non-toxic	Non-toxic	–	Active	Activity (Canis familiaris [34]): 50 bpm; Activity (Canis familiaris [35]): 80%
Br.CC(N)Cc1ccc(O)c(O)c1 (racemic)	inactive	Non-toxic	Non-toxic	inactive	inactive	Non-toxic	Non-toxic	Non-toxic	inactive	–	–	–	–	inactive	Active	Activity (Rattus norvegicus [27]): Non-toxic; Activity (Rattus norvegicus [36]): Toxic; inhibition (Columbidae [21]): Active; Activity (Rattus norvegicus [28]): Toxic; Activity (Rattus norvegicus [29]): Non-toxic; Activity (Rattus norvegicus [30]): Toxic; Activity (Rattus norvegicus [26]): Toxic; Activity (Rattus norvegicus [32]): Toxic; Activity (Canis familiaris [34]): 50 bpm; Activity (Canis familiaris [35]): 80%
